Activity calls are given as the source filed them. The rule behind the calls is not given here.
Tests used:
Homo sapiens [1] = species: Homo sapiens; test: Metal chelating activity in human PE/CA-PJ15 cells assessed as decrease in extracellular Ca2+ concentration at 30 uM by FURA-2 AM probe-based spectrophotofluorometric analysis; assay type: functional, cell-based; parameters: scale not given: the % may be the effect or the level left
In short: (§1)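 Cell suspension was diluted into HBSS with 1 mM CaCl2 and lysed with 1% Triton X-100. Ca2+/Fura-2 fluorescence after lysis was set as 100%, and bisphosphonate (10–30 µM) was then added. The fluorescence drop was followed over time and read at 30 µM. Mean of 10 experiments ± SEM.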

Homo sapiens [2] = species: Homo sapiens; test: Metal chelating activity in human PE/CA-PJ15 cells assessed as change in cytosolic Ca2+ concentration at 10 to 30 uM after 50 secs using Ca2+ free medium by FURA-2 AM probe-based spectrophotofluorometric analysis; assay type: functional, cell-based
In short: (§2)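 Cultured PE/CA-PJ15 cells loaded with FURA-2 AM for 60 min at 37 °C in the dark. Cells resuspended in HBSS pH 7.4, either Ca2+-free (0.1 mM EGTA) or with 1 mM Ca2+. Bisphosphonate added to 10 µM, then a second addition 150 s later to 30 µM. Ratio fluorescence read at ex 340/380 nm, em 510 nm, converted to [Ca2+]c. Δ[Ca2+]c (nM) taken 50 s after addition; mean of 10 experiments ± SEM.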

Homo sapiens [3] = species: Homo sapiens; test: Metal chelating activity in human PE/CA-PJ15 cells assessed as change in cytosolic Ca2+ concentration at 10 to 30 uM after 50 secs using Ca2+ containing medium by FURA-2 AM probe-based spectrophotofluorometric analysis; assay type: functional, cell-based; in short: as §2
[4] = Drug level in presence of tetraethyl (3-(indol-3-yl)propane-1,1-diyl)bis(phosphonate); assay type: physicochemical
In short: (§3)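 Substrate at 5 µM final with human liver microsomes (0.5 mg protein/ml) in 100 mM potassium phosphate pH 7.4, preincubated 5 min at 37 °C with shaking; started with 1 mM NADPH. Stopped at 0 and 30 min with cold acetonitrile containing labetalol internal standard. Protein spun down; supernatant analysed by HPLC-MS/MS for parent remaining.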

[5] = Lipophilicity, log P of the compound; assay type: physicochemical; settings: octanol/water
Liver microsome [6] = test: Drug level in human liver microsomes treated with tetraethyl (3-(indol-3-yl)propane-1,1-diyl)bis(phosphonate) at 5 uM preincubated for 5 mins followed by NADPH addition measured after 30 mins by LC/MS analysis; assay type: ADME; settings: 0.5 h
In short: (§4)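 Human liver microsomes (0.5 mg protein/ml) with substrate at 5 µM final in 100 mM potassium phosphate pH 7.4. Preincubated 5 min at 37 °C with shaking, then started with 1 mM NADPH. Stopped at 0 and 30 min with cold acetonitrile containing labetalol internal standard. Spun 12,000 g, 5 min, 4 °C; supernatant analysed by HPLC-MS/MS.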

Liver microsome [7] = test: Retention time of the compound in human liver microsomes at 5 uM preincubated for 5 mins followed by NADPH addition measured after 30 mins by LC/MS analysis; assay type: ADME; settings: 0.5 h
In short: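 Microsomal incubation: 0.5 mg protein/ml, 5 µM substrate final, pH 7.4 phosphate, 5 min preincubation at 37 °C, 1 mM NADPH, quenched at 0 and 30 min with cold acetonitrile. Supernatant run by HPLC-MS/MS on a C18 column (100 × 2.1 mm, 40 °C). Mobile phases were water/0.1% formic acid and acetonitrile/0.1% formic acid at 0.3 mL/min, gradient from 0% B.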

Liver microsome [8] = test: Drug level in human liver microsomes treated with tetraethyl (3-(5-fluoroindol-3-yl)propane-1,1-diyl)bis(phosphonate) at 5 uM preincubated for 5 mins followed by NADPH addition measured after 30 mins by LC/MS analysis; assay type: ADME; settings: 0.5 h; in short: as §4
Liver microsome [9] = test: Drug metabolism in human liver microsomes assessed as radical of 3-allyl-1H-indole/3-methyl-1H-indole formation by measuring remaining compound level at 5 uM preincubated for 5 mins followed by NADPH addition measured after 30 mins by LC/MS analysis; assay type: ADME; settings: 0.5 h; in short: as §3
Homo sapiens [10] = species: Homo sapiens; test: Metal chelating activity in human PE/CA-PJ15 cells assessed as decrease in cytosolic Ca2+ concentration at 10 to 30 uM after 50 secs using Ca2+ free medium by FURA-2 AM probe-based spectrophotofluorometric analysis
Homo sapiens [11] = species: Homo sapiens; test: Metal chelating activity in human PE/CA-PJ15 cells assessed as decrease in extracellular Ca2+ concentration by FURA-2 AM probe-based spectrophotofluorometric analysis; assay type: functional, cell-based; in short: as §1
Homo sapiens [12] = species: Homo sapiens; test: Metal chelating activity in human PE/CA-PJ15 cells assessed as change in cytosolic Ca2+ concentration at 60 uM after 50 secs using Ca2+ containing medium by FURA-2 AM probe-based spectrophotofluorometric analysis; assay type: functional, cell-based
Homo sapiens [13] = species: Homo sapiens; test: Metal chelating activity in human PE/CA-PJ15 cells assessed as change in cytosolic Ca2+ concentration at 60 uM after 50 secs using Ca2+ free medium by FURA-2 AM probe-based spectrophotofluorometric analysis; assay type: functional, cell-based
Homo sapiens [14] = species: Homo sapiens; test: Increase in cytosolic Ca2+ concentration in human PE/CA-PJ15 cells after 50 secs using Ca2+ containing medium by FURA-2 AM probe-based spectrophotofluorometric analysis; assay type: functional, cell-based; in short: as §2
Liver microsome [15] = test: Drug metabolism in human liver microsomes assessed as radical of 3-allyl-5-fluoro-1H-indole formation by measuring remaining compound level at 5 uM preincubated for 5 mins followed by NADPH addition measured after 30 mins by LC/MS analysis; assay type: ADME; settings: 0.5 h; in short: as §3

CCOP(=O)(OCC)C(CCc1c[nH]c2cc(F)ccc12)P(=O)(OCC)OCC
Activity (Homo sapiens [1]): -18% | Activity (Homo sapiens [2]): Active | Activity (Homo sapiens [3]): Active

O=P(O)(O)C(CCc1c[nH]c2ccccc12)P(=O)(O)O
Drug metabolism [4]: metabolite_detected

NCCC(O)(P(=O)([O-])O)P(=O)([O-])O.[Na+].[Na+]
logP [5]: -4.7

[CH2]c1c[nH]c2ccccc12
Drug metabolism (Liver microsome [6]): metabolite_detected | Retention_time (Liver microsome [7]): 5.183 min

O=P([O-])(O)C(O)(Cc1cccnc1)P(=O)(O)O.[Na+] [RISEDRONATE SODIUM]
logP [5]: -3.6

[CH]=CCc1c[nH]c2ccc(F)cc12
Drug metabolism (Liver microsome [8]): metabolite_detected | Retention_time (Liver microsome [7]): 5.628 min

[CH]=CCc1c[nH]c2ccccc12
Drug metabolism (Liver microsome [6]): metabolite_detected | Retention_time (Liver microsome [7]): 6.829 min

CCOP(=O)(OCC)C(CCc1c[nH]c2ccccc12)P(=O)(OCC)OCC
Stability (Liver microsome [9]): 20% | Activity (Homo sapiens [1]): -73% | Activity (Homo sapiens [2]): Active | Activity (Homo sapiens [3]): Active | Activity (Homo sapiens [10]): Active | Activity (Homo sapiens [11]): Dose-dependent effect | Retention_time (Liver microsome [7]): 8.142 min

CC(O)(P(=O)(O)O)P(=O)(O)O [ETIDRONATE DISODIUM]
logP ([5]; read-out: logP): -3.8

CCOP(=O)(OCC)C(CCc1c[nH]c2ccncc12)P(=O)(OCC)OCC
Activity (Homo sapiens [1]): -6% | Activity (Homo sapiens [12]): 67 nM | Activity (Homo sapiens [13]): 36 nM | Activity (Homo sapiens [2]): inactive | Activity (Homo sapiens [10]): inactive | Activity (Homo sapiens [14]): Dose-dependent effect

CCOP(=O)(OCC)C(CCc1c[nH]c2ccc(C(F)(F)F)cc12)P(=O)(OCC)OCC
Activity (Homo sapiens [1]): -16.5% | Activity (Homo sapiens [2]): Active | Activity (Homo sapiens [3]): Active

CCOP(=O)(OCC)C(CCc1c[nH]c2cc(C(F)(F)F)ccc12)P(=O)(OCC)OCC
Activity (Homo sapiens [1]): -5% | Activity (Homo sapiens [2]): Active | Activity (Homo sapiens [3]): Active

NCCCC(O)(P(=O)(O)O)P(=O)(O)O
Activity (Homo sapiens [1]): -7% | Activity (Homo sapiens [2]): Active | Activity (Homo sapiens [3]): Active

O=P(O)(O)C(Cl)(Cl)P(=O)(O)O [CLODRONATE DISODIUM]
logP ([5]; read-out: logP): -2.4 | Activity (Homo sapiens [1]): -12% | Activity (Homo sapiens [2]): Active | Activity (Homo sapiens [3]): Active

CCOP(=O)(OCC)C(CCc1c[nH]c2ccc(F)cc12)P(=O)(OCC)OCC
Activity (Homo sapiens [1]): -34% | Activity (Homo sapiens [2]): Active | Activity (Homo sapiens [3]): Active | Activity (Homo sapiens [10]): Active | Stability (Liver microsome [15]): 20% | Retention_time (Liver microsome [7]): 8.365 min

O=P(O)(O)C(CCc1c(C2Nc3ccccc3C2CCC(P(=O)(O)O)P(=O)(O)O)[nH]c2ccccc12)P(=O)(O)O (stereo unspecified)
Drug metabolism [4]: metabolite_detected
